Tests used:
[1] = target: GABA-A receptor; anion channel (Rattus norvegicus) (UniProt O09028+P15431+P18506+P18508+P19969+P20236+P23574+P23576+P28471+P28473+P30191+P62813+P63079+P63138+Q91ZM7+Q9ES14); assay: Ratio of binding affinity to the GABA-A receptor in the presence and absence of GABA; assay type: protein-complex assay
In short: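 [3H]-Ro 15-1788 displacement in washed rat cortical membranes (Krebs/HEPES pH 7.4, nipecotic acid 10^-4 M, 30 °C, 60 min) run with and without GABA at 0.3 mM. Nonspecific binding was defined by 3 μM clonazepam, and read-out was filtration with scintillation counting. The value is the ratio of the affinities obtained with GABA and without it.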

[2] = target: GABA-A receptor; anion channel; assay: Inhibition of radiolabeled antagonist [3H]-Ro- 15-1788 binding to benzodiazepine receptor from rat cortical membranes; assay type: cell membranes, Membrane
In short: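 Rat (Sprague–Dawley, 250-300 g) cortical membranes, water-washed and frozen at -20 °C ≥18 h, then washed repeatedly in Krebs/HEPES pH 7.4. Nonspecific binding with 3 μM clonazepam. Filtration, scintillation counting.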

SMILES | GABA shift [1] | IC50 [2] [nM]
CC(C)c1nc(-c2ncn3c2CN(C)C(=O)c2c(Cl)cccc2-3)no1 | 2.37 | 3.6
CCCc1nc(-c2ncn3c2CN=C(c2ccccc2Cl)c2ccccc2-3)no1 | 1.68 | 12
CCc1noc(-c2ncn3c2CN=C(c2ccccc2)c2c(Cl)cccc2-3)n1 | 2.21 | 4.1
Cc1noc(-c2ncn3c2CN=C(c2ccccc2)c2c(Cl)cccc2-3)n1 | 1.67 | 3.4
CCc1nc(-c2ncn3c2CN(C)C(=O)c2c(F)cccc2-3)no1 | 1.44 | 15
CC(C)(C)OC(=O)c1ncn2c1C1CCCN1C(=O)c1c(Br)cccc1-2 (stereo unspecified) | 1.34 | 0.6
Cc1noc(-c2ncn3c2CN(C)C(=O)c2ccccc2-3)n1 | 1.5 | 67
CC(C)c1noc(-c2ncn3c2CN=C(c2ccccc2Cl)c2cc(Cl)ccc2-3)n1 | 1.81 | 45
CCc1nc(-c2ncn3c2CN=C(c2ccccc2)c2cc(Cl)ccc2-3)no1 | 2.43 | 44
CCCc1nc(-c2ncn3c2CN=C(c2ccccc2)c2c(F)cccc2-3)no1 | 2.06 | 5.3
CCc1noc(-c2ncn3c2CN=C(c2ccccc2Cl)c2cc(Cl)ccc2-3)n1 | 2.11 | 25
CC(C)c1nc(-c2ncn3c2CN=C(c2ccccc2Cl)c2cc(Cl)ccc2-3)no1 | 2.79 | 12
CCCc1nc(-c2ncn3c2CN=C(c2ccccc2Cl)c2cc(Cl)ccc2-3)no1 | 1.81 | 8.2
Cc1nc(-c2ncn3c2CN=C(c2ccccc2)c2c(Cl)cccc2-3)no1 | 1.44 | 1.3
CC(C)c1nc(-c2ncn3c2CN(C)C(=O)c2ccccc2-3)no1 | 2.4 | 53
CC(C)c1noc(-c2ncn3c2CN(C)C(=O)c2ccccc2-3)n1 | 2.19 | 105
CCCc1nc(-c2ncn3c2CN(C)C(=O)c2ccccc2-3)no1 | 2 | 34
Cc1nc(-c2ncn3c2CN=C(c2ccccc2)c2c(F)cccc2-3)no1 | 1.68 | 2.4
CCc1noc(-c2ncn3c2CN(C)C(=O)c2c(Cl)cccc2-3)n1 | 1.43 | 9.7
CCCc1noc(-c2ncn3c2CN(C)C(=O)c2c(Cl)cccc2-3)n1 | 1.53 | 6
CCc1noc(-c2ncn3c2CN=C(c2ccccc2)c2cc(Cl)ccc2-3)n1 | 2 | 160
Cc1noc(-c2ncn3c2CN=C(c2ccccc2)c2cc(Cl)ccc2-3)n1 | 1.84 | 180
CCCc1nc(-c2ncn3c2CN=C(c2ccccc2)c2c(Cl)cccc2-3)no1 | 1.7 | 3.9
CCc1noc(-c2ncn3c2CN(C)C(=O)c2cc(Cl)ccc2-3)n1 | 0.91 | 600
CCCc1noc(-c2ncn3c2CN=C(c2ccccc2)c2ccccc2-3)n1 | 1.8 | 43
CCCc1noc(-c2ncn3c2CN=C(c2ccccc2)c2c(Cl)cccc2-3)n1 | 1.85 | 5.2

SMILES | GABA shift [1] | IC50 [2] [nM]
CCc1nc(-c2ncn3c2CN(C)C(=O)c2cc(F)ccc2-3)no1 | 1.84 | 27
Cc1noc(-c2ncn3c2CN(C)C(=O)c2c(F)cccc2-3)n1 | 1.85 | 22
CC(C)c1noc(-c2ncn3c2CN=C(c2ccccc2)c2c(Cl)cccc2-3)n1 | 1.91 | 7.2
Cc1nc(-c2ncn3c2CN=C(c2ccccc2)c2ccccc2-3)no1 | 1.56 | 7
Cc1nc(-c2ncn3c2CN=C(c2ccccc2Cl)c2cc(Cl)ccc2-3)no1 | 1.83 | 20
CCc1noc(-c2ncn3c2CN(C)C(=O)c2ccccc2-3)n1 | 1.79 | 51
CC(C)c1nc(-c2ncn3c2CN=C(c2ccccc2)c2c(Cl)cccc2-3)no1 | 1.82 | 6.9
Cc1noc(-c2ncn3c2CN=C(c2ccccc2Cl)c2cc(Cl)ccc2-3)n1 | 2.28 | 110
CC(C)c1noc(-c2ncn3c2CN(C)C(=O)c2c(Cl)cccc2-3)n1 | 1.86 | 14
CC(C)c1noc(-c2ncn3c2CN(C)C(=O)c2cc(F)ccc2-3)n1 | 1.86 | 100
CCCc1nc(-c2ncn3c2CN(C)C(=O)c2cc(F)ccc2-3)no1 | 1.96 | 27
CC(C)c1nc(-c2ncn3c2CN=C(c2ccccc2Cl)c2ccccc2-3)no1 | 1.64 | 14
CC(C)c1nc(-c2ncn3c2CN(C)C(=O)c2c(F)cccc2-3)no1 | 1.97 | 19
O=C(OCC1CC1)c1ncn2c1C1CCN1C(=O)c1c(Cl)cccc1-2 (stereo unspecified) | 1.7 | 4.2
CCc1noc(-c2ncn3c2CN(C)C(=O)c2c(F)cccc2-3)n1 | 2.4 | 42
CC(C)c1noc(-c2ncn3c2CN(C)C(=O)c2c(F)cccc2-3)n1 | 2.31 | 67
Cc1noc(-c2ncn3c2CN=C(c2ccccc2)c2c(F)cccc2-3)n1 | 1.84 | 8.3
CCCc1noc(-c2ncn3c2CN=C(c2ccccc2Cl)c2cc(Cl)ccc2-3)n1 | 2.92 | 34
CCc1nc(-c2ncn3c2CN=C(c2ccccc2Cl)c2ccccc2-3)no1 | 1.48 | 13
Cc1nc(-c2ncn3c2CN(C)C(=O)c2c(F)cccc2-3)no1 | 1.65 | 11
CCc1nc(-c2ncn3c2CN(C)C(=O)c2ccccc2-3)no1 | 1.8 | 22
CCc1nc(-c2ncn3c2CN=C(c2ccccc2)c2ccccc2-3)no1 | 2.11 | 16
CCc1noc(-c2ncn3c2CN(C)C(=O)c2cc(F)ccc2-3)n1 | 2.34 | 105
CCCc1noc(-c2ncn3c2CN(C)C(=O)c2c(F)cccc2-3)n1 | 1.94 | 24
CCCc1nc(-c2ncn3c2CN(C)C(=O)c2c(F)cccc2-3)no1 | 1.7 | 14
Cc1nc(-c2ncn3c2CN=C(c2ccccc2Cl)c2ccccc2-3)no1 | 1.35 | 6.7

SMILES | GABA shift [1] | IC50 [2] [nM]
CCCc1nc(-c2ncn3c2CN(C)C(=O)c2c(Cl)cccc2-3)no1 | 1.41 | 3.8
CCc1nc(-c2ncn3c2CN=C(c2ccccc2)c2c(F)cccc2-3)no1 | 1.82 | 7.5
Cc1nc(-c2ncn3c2CN(C)C(=O)c2cc(F)ccc2-3)no1 | 1.53 | 21
CCc1noc(-c2ncn3c2CN=C(c2ccccc2)c2ccccc2-3)n1 | 1.2 | 19
CC(C)c1nc(-c2ncn3c2CN=C(c2ccccc2)c2c(F)cccc2-3)no1 | 2.08 | 6.1
Cc1noc(-c2ncn3c2CN(C)C(=O)c2c(Cl)cccc2-3)n1 | 1.51 | 8.1
Cc1nc(-c2ncn3c2CN=C(c2ccccc2)c2cc(Cl)ccc2-3)no1 | 1.17 | 71
CCCc1noc(-c2ncn3c2CN=C(c2ccccc2)c2cc(Cl)ccc2-3)n1 | 2.57 | 120
CC(C)c1noc(-c2ncn3c2CN=C(c2ccccc2Cl)c2ccccc2-3)n1 | 1.83 | 31
Cc1nc(-c2ncn3c2CN(C)C(=O)c2ccccc2-3)no1 | 1.28 | 27
CCc1nc(-c2ncn3c2CN=C(c2ccccc2)c2c(Cl)cccc2-3)no1 | 1.65 | 2.8
CCc1nc(-c2ncn3c2CN=C(c2ccccc2Cl)c2cc(Cl)ccc2-3)no1 | 1.86 | 9.4
CCc1nc(-c2ncn3c2CN(C)C(=O)c2c(Cl)cccc2-3)no1 | 1.12 | 6.4
CC(C)c1noc(-c2ncn3c2CN=C(c2ccccc2)c2c(F)cccc2-3)n1 | 2.03 | 1.4
CC(C)c1noc(-c2ncn3c2CN=C(c2ccccc2)c2ccccc2-3)n1 | 1.7 | 52
CC(C)c1noc(-c2ncn3c2CN=C(c2ccccc2)c2cc(Cl)ccc2-3)n1 | 1.06 | 120
CCCc1noc(-c2ncn3c2CN(C)C(=O)c2ccccc2-3)n1 | 2.08 | 120
Cc1nc(-c2ncn3c2CN(C)C(=O)c2c(Cl)cccc2-3)no1 | 1.18 | 3.4
CC(C)c1nc(-c2ncn3c2CN(C)C(=O)c2cc(F)ccc2-3)no1 | 2.76 | 43
CC(C)c1nc(-c2ncn3c2CN=C(c2ccccc2)c2cc(Cl)ccc2-3)no1 | 2.89 | 53
CCc1noc(-c2ncn3c2CN=C(c2ccccc2)c2c(F)cccc2-3)n1 | 2.31 | 9.8
CCCc1noc(-c2ncn3c2CN(C)C(=O)c2cc(F)ccc2-3)n1 | 2 | 42
CC(C)c1nc(-c2ncn3c2CN=C(c2ccccc2)c2ccccc2-3)no1 | 2.57 | 18
CCCc1nc(-c2ncn3c2CN=C(c2ccccc2)c2cc(Cl)ccc2-3)no1 | 2.22 | 45
Cc1noc(-c2ncn3c2CN(C)C(=O)c2cc(F)ccc2-3)n1 | 1.47 | 50
Cc1noc(-c2ncn3c2CN=C(c2ccccc2Cl)c2ccccc2-3)n1 | 1.29 | 31
